Among the data in ChEMBL document CHEMBL5653631, “A Potent and Selective ULK1 Inhibitor Suppresses Autophagy and Sensitizes Cancer Cells to Nutrient Stress” (iScience, 2018) are fold change (FC), inhibition and IC50 values, retold here.

In assay [1] the target is Wee1-like protein kinase (Homo sapiens) (UniProt P30291). Nature of the assay: Inhibition of human recombinant Wee1 at 15 nM related to control ULK1.
Assay [2] concerns the target RAC-alpha serine/threonine-protein kinase (Homo sapiens) (UniProt P31749). Nature of the assay: Inhibition of human recombinant AKT1 at 15 nM in presence of ATP by radiometric assay relative to control. Put shortly:
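Panel of 327 recombinant human kinases in radiometric activity assays, each screened in duplicate at a single inhibitor concentration; percent activity remaining relative to vehicle control, percent inhibition taken as 100 minus activity remaining.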

The target in assay [3] is Serine/threonine-protein kinase PAK 4 (Homo sapiens) (UniProt O96013). Nature of the assay: Inhibition of human recombinant PAK4 at 15 nM related to control ULK1.
The target of assay [4] is Serine/threonine-protein kinase Nek7 (Homo sapiens) (UniProt Q8TDX7). Nature of the assay: Inhibition of human recombinant NEK7 at 15 nM related to control ULK1.
In assay [5] the target is Serine/threonine-protein kinase N2 (Homo sapiens) (UniProt Q16513). The assay can be described thus: Inhibition of human recombinant PKN2 at 15 nM related to control ULK1.
Assay [6] has as its target Serine/threonine-protein kinase ULK1 (Homo sapiens, UniProt O75385). Nature of the assay: Inhibition of human ULK1.
Assay [7] has as its target Dual specificity protein kinase CLK1 (Homo sapiens) (UniProt P49759). Nature of the assay: Inhibition of human recombinant CLK1 at 15 nM related to control ULK1.
The target of assay [8] is Serine/threonine-protein kinase D2 (Homo sapiens) (UniProt Q9BZL6). Nature of the assay: Inhibition of human recombinant PKD2 at 15 nM related to control ULK1.
Assay [9] has as its target Activin receptor type-1-like (Homo sapiens) (UniProt P37023). Nature of the assay: Inhibition of human recombinant ALK1 at 15 nM related to control ULK1. In a few lines:
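Panel of 327 recombinant human kinases, each assayed in vitro by radiometric activity assay in duplicate at a single inhibitor concentration per compound, chosen with reference to its ULK1 inhibition. Activity remaining was expressed as percent of vehicle control, and percent inhibition was calculated as 100 minus percent activity remaining.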

The target of assay [10] is T1, Serine/threonine-protein kinase Sgk2 (Homo sapiens) (UniProt Q9HBY8).
T1 sequence (whole entry): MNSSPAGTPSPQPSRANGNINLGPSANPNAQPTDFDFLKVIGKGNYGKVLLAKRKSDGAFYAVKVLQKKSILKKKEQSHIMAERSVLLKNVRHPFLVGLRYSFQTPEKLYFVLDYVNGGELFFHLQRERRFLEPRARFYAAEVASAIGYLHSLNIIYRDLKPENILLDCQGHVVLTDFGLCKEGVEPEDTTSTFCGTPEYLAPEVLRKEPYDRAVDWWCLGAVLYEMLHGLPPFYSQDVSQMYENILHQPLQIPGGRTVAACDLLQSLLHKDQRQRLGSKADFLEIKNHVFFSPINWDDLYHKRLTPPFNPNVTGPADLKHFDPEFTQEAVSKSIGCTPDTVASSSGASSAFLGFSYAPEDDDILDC
The assay can be described thus: Inhibition of human recombinant SGK2 at 15 nM in presence of ATP by radiometric assay relative to control.

Assay [11] has as its target Vascular endothelial growth factor receptor 2 (Homo sapiens) (UniProt P35968). The assay can be described thus: Inhibition of human recombinant KDR at 40 nM related to control ULK1.
Assay [12] addresses Serine/threonine-protein kinase WNK3 (Homo sapiens) (UniProt Q9BYP7). Nature of the assay: Inhibition of human recombinant Wnk3 at 40 nM in presence of ATP by radiometric assay relative to control.
In assay [13] the target is Macrophage colony-stimulating factor 1 receptor (Homo sapiens) (UniProt P07333). The assay can be described thus: Inhibition of human recombinant FMS at 500 nM related to control ULK1.
Assay [14] deals with T2, cGMP-dependent protein kinase 2 (Homo sapiens) (UniProt Q13237).
T2 sequence (whole entry): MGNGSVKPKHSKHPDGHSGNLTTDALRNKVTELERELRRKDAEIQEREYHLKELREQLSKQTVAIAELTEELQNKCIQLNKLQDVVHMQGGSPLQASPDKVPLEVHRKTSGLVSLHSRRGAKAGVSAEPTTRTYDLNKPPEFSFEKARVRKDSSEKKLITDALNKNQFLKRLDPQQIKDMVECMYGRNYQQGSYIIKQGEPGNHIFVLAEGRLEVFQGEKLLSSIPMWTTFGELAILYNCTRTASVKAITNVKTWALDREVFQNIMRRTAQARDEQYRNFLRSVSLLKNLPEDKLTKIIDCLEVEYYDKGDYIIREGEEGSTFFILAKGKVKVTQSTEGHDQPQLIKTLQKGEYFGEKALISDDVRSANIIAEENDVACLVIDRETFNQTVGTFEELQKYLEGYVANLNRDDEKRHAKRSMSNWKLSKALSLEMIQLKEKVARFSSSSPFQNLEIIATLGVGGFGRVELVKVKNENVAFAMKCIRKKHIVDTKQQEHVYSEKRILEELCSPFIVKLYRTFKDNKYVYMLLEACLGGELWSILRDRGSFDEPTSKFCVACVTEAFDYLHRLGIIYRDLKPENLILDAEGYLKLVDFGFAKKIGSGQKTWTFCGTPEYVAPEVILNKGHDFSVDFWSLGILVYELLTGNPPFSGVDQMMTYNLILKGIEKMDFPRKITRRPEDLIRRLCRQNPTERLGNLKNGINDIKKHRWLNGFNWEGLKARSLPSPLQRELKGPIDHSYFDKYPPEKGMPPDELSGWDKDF
The assay can be described thus: Inhibition of human recombinant PKG2 at 500 nM related to control ULK1.

The target of assay [15] is Serine/threonine-protein kinase PAK 6 (Homo sapiens) (UniProt Q9NQU5). Nature of the assay: Inhibition of human recombinant PAK6 at 500 nM in presence of ATP by radiometric assay relative to control.
The target of assay [16] is Tyrosine-protein kinase SYK (Homo sapiens) (UniProt P43405). The assay can be described thus: Inhibition of human recombinant SYK at 500 nM related to control ULK1.
The target of assay [17] is Calcium/calmodulin-dependent protein kinase kinase 2 (Homo sapiens) (UniProt Q96RR4). Nature of the assay: Inhibition of human recombinant CaMKK2 at 500 nM in presence of ATP by radiometric assay relative to control.
Assay [18] concerns the target T3, Mitogen-activated protein kinase 13 (Homo sapiens) (UniProt O15264).
T3 sequence (whole entry): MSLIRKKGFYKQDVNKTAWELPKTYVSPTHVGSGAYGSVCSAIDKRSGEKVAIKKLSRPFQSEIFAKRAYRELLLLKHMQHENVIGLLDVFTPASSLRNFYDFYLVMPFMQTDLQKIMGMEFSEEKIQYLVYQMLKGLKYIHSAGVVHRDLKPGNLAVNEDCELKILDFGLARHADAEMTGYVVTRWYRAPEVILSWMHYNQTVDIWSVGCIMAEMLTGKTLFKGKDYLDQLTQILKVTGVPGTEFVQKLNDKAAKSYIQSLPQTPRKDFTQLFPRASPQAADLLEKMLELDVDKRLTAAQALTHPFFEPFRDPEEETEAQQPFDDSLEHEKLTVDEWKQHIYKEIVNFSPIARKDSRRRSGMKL
The assay can be described thus: Inhibition of human recombinant p38delta at 500 nM in presence of ATP by radiometric assay relative to control.

Molecules are shown by their SMILES.

Activin receptor type-1-like (Homo sapiens), sequence (P37023 whole entry): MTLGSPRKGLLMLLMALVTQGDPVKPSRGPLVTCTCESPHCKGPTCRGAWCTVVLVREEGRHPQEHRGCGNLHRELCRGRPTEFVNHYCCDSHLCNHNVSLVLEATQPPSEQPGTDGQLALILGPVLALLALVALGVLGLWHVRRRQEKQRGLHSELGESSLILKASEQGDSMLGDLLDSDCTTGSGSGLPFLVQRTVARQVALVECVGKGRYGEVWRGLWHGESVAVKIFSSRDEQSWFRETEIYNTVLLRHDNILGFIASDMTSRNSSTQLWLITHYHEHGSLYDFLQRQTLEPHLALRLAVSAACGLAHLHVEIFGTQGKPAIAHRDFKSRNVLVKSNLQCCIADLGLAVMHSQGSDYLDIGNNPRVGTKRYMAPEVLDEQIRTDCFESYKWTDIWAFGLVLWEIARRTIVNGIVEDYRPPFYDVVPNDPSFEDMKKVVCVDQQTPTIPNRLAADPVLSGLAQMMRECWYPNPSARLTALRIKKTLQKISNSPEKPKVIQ
Serine/threonine-protein kinase WNK3 (Homo sapiens), sequence (Q9BYP7 whole entry): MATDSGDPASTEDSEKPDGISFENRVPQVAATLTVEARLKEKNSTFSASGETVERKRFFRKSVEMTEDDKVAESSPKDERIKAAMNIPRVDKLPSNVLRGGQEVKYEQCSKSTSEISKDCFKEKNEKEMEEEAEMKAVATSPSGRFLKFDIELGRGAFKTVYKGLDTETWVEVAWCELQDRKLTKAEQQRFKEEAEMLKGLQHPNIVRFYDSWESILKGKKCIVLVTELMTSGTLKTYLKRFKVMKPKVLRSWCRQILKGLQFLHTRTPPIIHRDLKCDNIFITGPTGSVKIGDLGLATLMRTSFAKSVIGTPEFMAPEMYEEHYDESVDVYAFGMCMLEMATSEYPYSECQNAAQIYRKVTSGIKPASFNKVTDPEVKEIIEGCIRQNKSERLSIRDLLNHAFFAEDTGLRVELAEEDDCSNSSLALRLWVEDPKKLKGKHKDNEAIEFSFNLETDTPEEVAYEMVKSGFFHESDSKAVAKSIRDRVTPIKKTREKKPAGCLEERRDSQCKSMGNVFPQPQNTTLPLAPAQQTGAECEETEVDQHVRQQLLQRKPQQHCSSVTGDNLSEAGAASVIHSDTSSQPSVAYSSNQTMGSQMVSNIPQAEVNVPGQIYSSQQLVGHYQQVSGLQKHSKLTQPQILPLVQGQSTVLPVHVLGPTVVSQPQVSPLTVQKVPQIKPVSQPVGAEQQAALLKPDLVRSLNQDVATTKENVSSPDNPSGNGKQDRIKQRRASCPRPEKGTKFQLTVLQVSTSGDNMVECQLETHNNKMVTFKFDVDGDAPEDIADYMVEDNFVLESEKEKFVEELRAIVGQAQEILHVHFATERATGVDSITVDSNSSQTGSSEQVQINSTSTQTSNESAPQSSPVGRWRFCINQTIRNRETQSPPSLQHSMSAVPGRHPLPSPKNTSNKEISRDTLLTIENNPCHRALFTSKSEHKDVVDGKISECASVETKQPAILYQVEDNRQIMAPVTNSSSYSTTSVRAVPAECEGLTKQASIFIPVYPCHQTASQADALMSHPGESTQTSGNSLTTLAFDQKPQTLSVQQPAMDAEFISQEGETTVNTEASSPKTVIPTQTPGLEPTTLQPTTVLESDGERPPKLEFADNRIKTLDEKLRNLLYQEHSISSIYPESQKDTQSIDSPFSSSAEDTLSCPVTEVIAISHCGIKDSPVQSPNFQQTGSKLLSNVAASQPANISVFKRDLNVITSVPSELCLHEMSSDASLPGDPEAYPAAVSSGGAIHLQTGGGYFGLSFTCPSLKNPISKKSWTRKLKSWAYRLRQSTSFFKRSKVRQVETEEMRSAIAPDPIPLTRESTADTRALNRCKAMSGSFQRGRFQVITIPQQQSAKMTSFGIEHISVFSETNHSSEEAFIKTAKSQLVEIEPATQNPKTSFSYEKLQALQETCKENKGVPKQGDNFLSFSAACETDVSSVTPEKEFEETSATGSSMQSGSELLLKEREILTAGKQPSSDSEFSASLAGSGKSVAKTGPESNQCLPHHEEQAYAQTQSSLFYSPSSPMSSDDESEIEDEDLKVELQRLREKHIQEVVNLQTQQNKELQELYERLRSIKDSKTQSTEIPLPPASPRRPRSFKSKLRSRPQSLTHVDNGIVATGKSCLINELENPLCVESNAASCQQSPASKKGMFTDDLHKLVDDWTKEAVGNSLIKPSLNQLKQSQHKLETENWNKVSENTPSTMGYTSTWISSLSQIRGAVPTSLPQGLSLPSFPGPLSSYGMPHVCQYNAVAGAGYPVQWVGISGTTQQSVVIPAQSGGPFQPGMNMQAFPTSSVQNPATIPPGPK
Serine/threonine-protein kinase ULK1, sequence (O75385 whole entry): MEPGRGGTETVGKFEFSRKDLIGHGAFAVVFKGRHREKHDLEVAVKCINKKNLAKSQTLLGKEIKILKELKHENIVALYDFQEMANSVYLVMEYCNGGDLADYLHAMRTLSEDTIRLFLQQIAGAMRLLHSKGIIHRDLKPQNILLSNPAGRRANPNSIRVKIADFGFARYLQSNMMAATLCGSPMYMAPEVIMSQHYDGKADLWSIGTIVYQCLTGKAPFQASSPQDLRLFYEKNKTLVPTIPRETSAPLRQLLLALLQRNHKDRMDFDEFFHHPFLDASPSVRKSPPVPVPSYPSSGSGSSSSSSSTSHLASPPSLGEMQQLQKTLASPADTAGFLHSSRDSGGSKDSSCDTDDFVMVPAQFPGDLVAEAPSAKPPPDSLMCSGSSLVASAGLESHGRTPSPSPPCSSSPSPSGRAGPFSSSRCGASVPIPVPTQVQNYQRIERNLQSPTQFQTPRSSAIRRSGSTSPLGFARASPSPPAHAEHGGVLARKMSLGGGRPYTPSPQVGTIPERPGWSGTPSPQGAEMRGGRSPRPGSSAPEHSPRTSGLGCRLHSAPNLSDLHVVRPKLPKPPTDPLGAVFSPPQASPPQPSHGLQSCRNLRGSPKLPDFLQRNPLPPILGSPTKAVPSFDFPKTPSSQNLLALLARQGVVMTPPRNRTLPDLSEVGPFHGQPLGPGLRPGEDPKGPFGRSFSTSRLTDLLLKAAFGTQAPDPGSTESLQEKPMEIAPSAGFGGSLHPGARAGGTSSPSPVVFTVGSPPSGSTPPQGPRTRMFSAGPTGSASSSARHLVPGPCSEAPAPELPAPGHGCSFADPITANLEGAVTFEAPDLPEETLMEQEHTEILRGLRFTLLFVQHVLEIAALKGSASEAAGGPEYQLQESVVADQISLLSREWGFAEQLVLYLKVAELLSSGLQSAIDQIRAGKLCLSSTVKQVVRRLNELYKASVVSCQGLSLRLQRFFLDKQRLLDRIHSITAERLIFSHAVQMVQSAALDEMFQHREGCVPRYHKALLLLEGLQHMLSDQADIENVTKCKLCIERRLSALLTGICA
Serine/threonine-protein kinase Nek7 (Homo sapiens), sequence (Q8TDX7 whole entry, looked up): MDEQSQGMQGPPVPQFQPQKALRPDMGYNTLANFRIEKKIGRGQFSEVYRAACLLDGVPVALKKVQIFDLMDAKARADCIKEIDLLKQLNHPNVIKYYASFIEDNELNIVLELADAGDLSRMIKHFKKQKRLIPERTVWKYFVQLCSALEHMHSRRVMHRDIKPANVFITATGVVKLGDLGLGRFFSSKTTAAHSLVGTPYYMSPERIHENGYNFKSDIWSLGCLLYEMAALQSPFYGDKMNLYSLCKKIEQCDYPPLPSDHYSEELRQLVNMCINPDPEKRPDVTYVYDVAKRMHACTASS
Macrophage colony-stimulating factor 1 receptor (Homo sapiens), sequence (P07333 whole entry): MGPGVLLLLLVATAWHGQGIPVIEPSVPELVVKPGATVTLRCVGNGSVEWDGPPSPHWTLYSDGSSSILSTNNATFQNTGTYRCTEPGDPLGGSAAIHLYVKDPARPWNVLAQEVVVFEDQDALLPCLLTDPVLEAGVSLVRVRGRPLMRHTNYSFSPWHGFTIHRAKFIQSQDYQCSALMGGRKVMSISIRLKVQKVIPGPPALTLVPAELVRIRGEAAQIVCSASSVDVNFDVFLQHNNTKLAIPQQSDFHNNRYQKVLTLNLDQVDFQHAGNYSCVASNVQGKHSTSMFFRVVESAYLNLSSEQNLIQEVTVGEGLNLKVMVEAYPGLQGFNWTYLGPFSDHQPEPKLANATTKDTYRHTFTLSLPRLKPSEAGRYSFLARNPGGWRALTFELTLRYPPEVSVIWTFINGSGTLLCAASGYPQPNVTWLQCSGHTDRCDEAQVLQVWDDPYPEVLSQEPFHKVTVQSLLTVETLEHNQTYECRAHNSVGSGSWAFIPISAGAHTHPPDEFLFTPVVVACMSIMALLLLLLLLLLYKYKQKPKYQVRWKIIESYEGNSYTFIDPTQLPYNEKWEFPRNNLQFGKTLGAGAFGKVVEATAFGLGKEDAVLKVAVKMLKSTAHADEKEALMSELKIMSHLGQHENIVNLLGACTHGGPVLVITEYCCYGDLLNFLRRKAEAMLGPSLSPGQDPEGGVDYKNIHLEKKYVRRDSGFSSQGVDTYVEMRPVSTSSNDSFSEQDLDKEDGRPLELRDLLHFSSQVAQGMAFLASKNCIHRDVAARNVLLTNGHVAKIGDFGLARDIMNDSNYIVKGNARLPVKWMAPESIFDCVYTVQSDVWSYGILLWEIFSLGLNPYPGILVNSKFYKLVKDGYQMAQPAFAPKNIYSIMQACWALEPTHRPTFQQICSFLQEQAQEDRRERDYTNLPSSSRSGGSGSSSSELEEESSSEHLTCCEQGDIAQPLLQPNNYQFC

As for `CC(C)[C@H](NC(=O)c1cc(-c2cnn3cc(-c4ccc(OCCN5CCCCC5)cc4)cnc23)cs1)C(F)(F)F`, the fold change (FC) in [1] was 0.17; in [3] it was 0; in [4] it was 0; in [5], 0; in [7] it was 0.95; in [8], 0. Moreover, in [9], the fold change (FC) came out at 0.08. Further, the inhibition in assay [2] and in assay [10] was 0% in each case. Besides, the IC50 (usually the concentration that gives 50% inhibition) in assay [6] came to 1.6 nM.

Turning to `O=C(N[C@@H](C1CC1)C(F)(F)F)c1cc(-c2cnn3cc(-c4ccc(F)cc4)cnc23)cs1`, in [11], the fold change (FC) was determined as 0.07. Moreover, the inhibition (usually how much of the control response was suppressed) in assay [12] worked out at 3%.

Consider `CNC(=O)c1ccccc1Oc1nc(Nc2cc(OC)c(OC)c(OC)c2)ncc1Br`, for which the fold change (FC) in assay [13] was determined as 0.26; in assay [14], 0.03; in assay [16], 0. For the same compound, the inhibition in [15] came out at 19%; in assay [17], 4%; in assay [18] it was 19%.
